Test results from ChEMBL document CHEMBL1129688, “ATP-citrate lyase as a target for hypolipidemic intervention. Design and synthesis of 2-substituted butanedioic acids as novel, potent inhibitors of the enzyme” (J Med Chem, 1996).

The compounds below were run against T1, ATP-citrate synthase (Rattus norvegicus, UniProt P16638) (assay: Inhibitory activity against rat ATP-citrate lyase activity by the […] dehydrogenase catalyzed reduction of oxaloacetate by NADH.). Conditions: not given.
T1 sequence (P16638 whole entry): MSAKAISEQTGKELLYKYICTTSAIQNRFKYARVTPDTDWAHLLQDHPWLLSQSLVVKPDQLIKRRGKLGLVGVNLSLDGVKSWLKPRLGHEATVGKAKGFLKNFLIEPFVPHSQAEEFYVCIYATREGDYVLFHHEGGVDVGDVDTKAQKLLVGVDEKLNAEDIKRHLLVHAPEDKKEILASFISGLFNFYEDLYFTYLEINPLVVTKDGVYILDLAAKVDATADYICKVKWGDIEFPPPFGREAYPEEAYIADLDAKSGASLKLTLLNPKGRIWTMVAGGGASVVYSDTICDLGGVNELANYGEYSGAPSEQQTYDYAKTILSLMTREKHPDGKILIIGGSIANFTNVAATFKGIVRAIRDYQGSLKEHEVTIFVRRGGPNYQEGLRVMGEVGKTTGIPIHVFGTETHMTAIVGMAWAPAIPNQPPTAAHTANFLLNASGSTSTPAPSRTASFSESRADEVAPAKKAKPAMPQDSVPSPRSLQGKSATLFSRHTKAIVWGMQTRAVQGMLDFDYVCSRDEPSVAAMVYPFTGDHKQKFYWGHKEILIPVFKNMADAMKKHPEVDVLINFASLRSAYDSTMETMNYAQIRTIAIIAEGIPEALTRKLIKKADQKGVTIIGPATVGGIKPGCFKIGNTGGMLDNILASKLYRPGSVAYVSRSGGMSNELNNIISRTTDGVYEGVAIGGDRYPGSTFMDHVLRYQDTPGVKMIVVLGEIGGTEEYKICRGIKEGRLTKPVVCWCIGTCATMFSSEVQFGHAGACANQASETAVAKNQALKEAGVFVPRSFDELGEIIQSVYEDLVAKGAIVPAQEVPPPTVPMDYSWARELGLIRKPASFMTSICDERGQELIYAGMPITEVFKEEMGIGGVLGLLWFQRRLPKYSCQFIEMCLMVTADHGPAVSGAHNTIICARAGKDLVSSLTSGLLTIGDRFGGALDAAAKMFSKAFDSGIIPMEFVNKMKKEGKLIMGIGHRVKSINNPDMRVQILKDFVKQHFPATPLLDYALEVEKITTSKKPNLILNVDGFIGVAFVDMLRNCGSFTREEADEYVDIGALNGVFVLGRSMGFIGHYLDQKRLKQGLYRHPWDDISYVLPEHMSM
Summary of the method: (§1)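 Purified rat ACL or recombinant human ACL was assayed by coupling oxaloacetate formation to malate dehydrogenase reduction with NADH. Buffer: Tris 100 mM pH 8.0, MgCl2 10 mM, KCl 10 mM, DTT 10 mM, plus ATP and NADH. CoA was 200 μM, and citrate was added to 100 μM (its Km) to start the reaction. A340 decrease was followed over 20 min. Ki came from fitting v = Vmax/(2 + [I]/Ki), assuming citrate-competitive inhibition.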

Row | SMILES | Ki [µM]
1 | CN(CCCCSCC(O)(CC(=O)O)C(=O)O)S(=O)(=O)c1ccc(Cl)cc1Cl (stereo unspecified) | 178
2 | O=C(O)CC(O)(CSCCCCCCc1cccc(Cl)c1)C(=O)O (stereo unspecified) | 150
3 | O=C(O)CC(O)(CSCCCCCOc1ccc(Cl)cc1Cl)C(=O)O (stereo unspecified) | 67
4 | O=C(O)CC(O)(CC(=O)CCCCCc1ccc(Cl)cc1Cl)C(=O)O (stereo unspecified) | 25
5 | O=C(O)CC(O)(CSCCCCCCc1ccc(O)cc1)C(=O)O (stereo unspecified) | 420
6 | O=C(O)CC(O)(CSCCCCCCc1ccc(F)cc1)C(=O)O (stereo unspecified) | 120
7 | O=C(O)CCCSCCCCCCc1ccc(Cl)cc1Cl | 25
8 | NS(=O)(=O)c1ccc(CCCCCCSCC(O)(CC(=O)O)C(=O)O)cc1 (stereo unspecified) | 500
9 | O=C(O)CC(O)(CSCCCCCc1ccccc1)C(=O)O (stereo unspecified) | 490
10 | O=C(O)CC(O)(CSCCCCCSc1ccc(Cl)cc1Cl)C(=O)O (stereo unspecified) | 10
11 | O=C(O)CC(O)(CCCCCCCc1ccc(Cl)cc1Cl)C(=O)O (stereo unspecified) | 10.5
12 | O=C(O)CC(O)(CSCCCCCCc1ccc(-c2ccccc2)cc1)C(=O)O (stereo unspecified) | 38
13 | O=C(O)CC(O)(CSCCCCCCc1ccc(C(=O)O)cc1)C(=O)O (stereo unspecified) | 420
14 | O=C(O)CC(O)(CSCCCCCCCc1ccc(Cl)cc1Cl)C(=O)O (stereo unspecified) | 7.2
15 | O=C(O)CC(O)(CSCCCCCNc1ccc(Cl)cc1Cl)C(=O)O (stereo unspecified) | 12
16 | O=C(O)CC(O)(CSCCCCCCc1c(Cl)cccc1Cl)C(=O)O (stereo unspecified) | 76
17 | O=C(O)CC(O)(CSCCCCCCc1cccc(Cl)c1Cl)C(=O)O (stereo unspecified) | 7.3
18 | O=C(O)CC(O)(CSCc1ccc(Cl)cc1Cl)C(=O)O (stereo unspecified) | 410
19 | O=C(O)CC(O)CSCCCCCCc1ccc(Cl)cc1Cl (stereo unspecified) | 88
20 | O=C(O)CC(O)(CSCCCCCC(=O)c1ccc(Cl)cc1Cl)C(=O)O (stereo unspecified) | 130
21 | O=C(O)CC(O)(CSCCCCNS(=O)(=O)c1ccc(Cl)cc1Cl)C(=O)O (stereo unspecified) | 175
22 | O=C(O)CC(O)(CSCCCCCc1ccc(-c2ccccc2)cc1)C(=O)O (stereo unspecified) | 226
23 | O=C(O)CC(O)(CSCCCCCCc1ccc(Cl)c(Cl)c1)C(=O)O (stereo unspecified) | 110
24 | O=C(O)CC(O)(CSCCCCCCc1ccc(Br)cc1)C(=O)O (stereo unspecified) | 31
25 | O=C(O)CC(O)(CCSCCCCCc1ccc(Cl)cc1Cl)C(=O)O (stereo unspecified) | 2.9

Continued, values first:

Row | Ki [µM] | SMILES
26 | 2.6 | O=C(O)CC(CSCCCCCCc1ccc(Cl)cc1Cl)C(=O)O (stereo unspecified)
27 | 131 | O=C(O)CC(CSCCCCC[S+]([O-])c1ccc(Cl)cc1Cl)C(=O)O (stereo unspecified)
28 | 300 | O=C(O)CC(O)(CSCCCCCCCCCc1ccc(Cl)cc1Cl)C(=O)O (stereo unspecified)
29 | 7.4 | O=C(O)CC(O)(CSCCCC/C=C\c1ccc(Cl)cc1Cl)C(=O)O (stereo unspecified)
30 | 71 | O=C(O)CC(O)(CSCCCCCCc1ccc(Cl)cc1)C(=O)O (stereo unspecified)
31 | 2.9 | O=C(O)CC(O)(CCCCCCCCc1ccc(Cl)cc1Cl)C(=O)O (stereo unspecified)
32 | 33 | O=C(O)CC(O)(CSCCCC/C=C/c1ccc(Cl)cc1Cl)C(=O)O (stereo unspecified)
33 | 18 | O=C(O)CC(O)(CSCCCCCCc1ccccc1-c1ccccc1)C(=O)O (stereo unspecified)
34 | 69 | O=C(O)CC(O)(CSCCCCCCc1ccccc1Cl)C(=O)O (stereo unspecified)
35 | 64 | O=C(O)CC(O)(CSCCCCCS(=O)(=O)c1ccc(Cl)cc1Cl)C(=O)O (stereo unspecified)
36 | 21 | O=C(O)CC(O)(CSCCCCCc1ccccc1-c1ccccc1)C(=O)O (stereo unspecified)

The compounds below were run against T1, ATP-citrate synthase (assay: Inhibition of recombinant ATP-Citrate Lyase activity as […] dehydrogenase catalyzed reduction of oxaloacetate by NADH). Conditions: in the assay text read “purified rat ATP-Citrate Lyase” for “recombinant ATP-Citrate Lyase”.
Summary of the method: as §1

Row | SMILES | Ki [µM]
37 | O=C(O)CC(O)(CSCCCCCCc1c(Cl)cc(Cl)cc1-c1ccccc1)C(=O)O (stereo unspecified) | 10
38 | O=C(O)CC(O)(CSCCCCCCc1ccc(F)cc1F)C(=O)O (stereo unspecified) | 270
39 | Cc1ccc(CCCCCCSCC(O)(CC(=O)O)C(=O)O)c(C)c1 (stereo unspecified) | 160
40 | O=C(O)CC(O)(CSCCCCCCc1cccc2ccccc12)C(=O)O (stereo unspecified) | 63

Second part, the compound after the results:

Row | Ki [µM] | SMILES
41 | 390 | O=C(O)CC(O)(CSCCCc1ccc(Cl)cc1Cl)C(=O)O (stereo unspecified)
42 | 280 | COc1ccc(CCCCCCSCC(O)(CC(=O)O)C(=O)O)cc1 (stereo unspecified)
43 | 480 | O=C(O)CC(O)(CSCCc1ccc(Cl)cc1Cl)C(=O)O (stereo unspecified)
44 | 94 | O=C(O)CC(O)(CSCCCCCCc1ccccc1Cc1ccccc1)C(=O)O (stereo unspecified)
45 | 93 | O=C(O)CC(O)(CSCCCCCCc1ccc2ccccc2c1)C(=O)O (stereo unspecified)
46 | 75 | O=C(O)CC(O)(CSCCCCCCc1ccccc1[N+](=O)[O-])C(=O)O (stereo unspecified)
